Laboratory results from ChEMBL document CHEMBL2029221, “Acylprolinamides: a new class of peptide deformylase inhibitors with in vivo antibacterial activity” (Bioorg Med Chem Lett, 2012).
Converted amounts (≈) assume the structure as drawn.

What was measured:
[1] = molecular target: T1, Peptide deformylase (Staphylococcus aureus, UniProt P68826); test: Inhibition of Staphylococcus aureus PDF assessed as formate release from fMAS peptide substrate after 20 mins by formate dehydrogenase coupled assay
T1 sequence (P68826 whole entry): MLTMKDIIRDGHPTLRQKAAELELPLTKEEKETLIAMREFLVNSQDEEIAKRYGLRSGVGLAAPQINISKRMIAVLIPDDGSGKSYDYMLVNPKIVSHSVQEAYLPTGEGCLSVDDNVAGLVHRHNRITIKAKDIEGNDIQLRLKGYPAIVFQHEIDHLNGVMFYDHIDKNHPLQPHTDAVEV

[2] = system: Moraxella catarrhalis; test: Antibacterial activity against Moraxella catarrhalis 1502 by broth microdilution method; format: functional
How it was run: (§1)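 Broth microdilution following NCCLS document M7-A4. Serial two-fold dilutions from 0.06 to 64 mcg/ml were tested. The MIC was the lowest concentration preventing visible growth, with the endpoint read with the aid of a mirror reader.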

[3] = system: Staphylococcus aureus; test: Antibacterial activity against Staphylococcus aureus Oxford by broth microdilution method; format: functional; how it was run: as §1
[4] = system: Streptococcus pneumoniae; test: Antibacterial activity against Streptococcus pneumoniae 1629 by broth microdilution method; format: functional; how it was run: as §1
[5] = Inhibition of Haemophilus influenzae PDF assessed as formate release from fMAS peptide substrate after 20 mins by formate dehydrogenase coupled assay
How it was run: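 Coupled assay in which formate released from the fMAS peptide is oxidized by formate dehydrogenase, reducing NAD to NADH, read as the rise in absorbance at 340. Reactions were started by adding PDF and velocities measured for 20 min at 25 °C. Values are the mean of at least 2 runs.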

[6] = molecular target: T2, Peptide deformylase (Streptococcus pneumoniae serotype 4 (strain ATCC BAA-334 / TIGR4), UniProt Q9F2F0); test: Inhibition of Streptococcus pneumoniae PDF assessed as formate release from fMAS peptide substrate after 20 mins by formate dehydrogenase coupled assay
T2 sequence (Q9F2F0 whole entry): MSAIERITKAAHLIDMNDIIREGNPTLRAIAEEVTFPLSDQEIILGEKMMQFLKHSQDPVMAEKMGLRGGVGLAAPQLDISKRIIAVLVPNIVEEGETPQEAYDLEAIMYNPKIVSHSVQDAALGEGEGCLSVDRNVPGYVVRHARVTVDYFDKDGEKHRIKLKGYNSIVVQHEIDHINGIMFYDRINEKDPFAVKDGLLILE

[7] = system: Haemophilus influenzae; test: Antibacterial activity against Haemophilus influenzae Q1 by broth microdilution method; format: functional; how it was run: as §1
[8] = system: Enterococcus faecalis; test: Antibacterial activity against Enterococcus faecalis 7 by broth microdilution method; format: functional; how it was run: as §1

Row | Compound | IC50 [1] [nM] | MIC [2] [µg/mL] | MIC [3] [µg/mL] | MIC [4] [µg/mL] | IC50 [5] [nM] | IC50 [6] [nM] | MIC [7] [µg/mL] | MIC [8] [µg/mL]
1 | O=CN(O)C[C@@H](CC1CCCC1)C(=O)N1CCC[C@H]1C(=O)NC(=O)C1CCCC1 | 2.5 | ≤ 0.06 | 0.5 (≈ 1.23 µM) | 0.25 (≈ 0.613 µM) | 6.1 | 0.43 | 0.25 (≈ 0.613 µM) | 1 (≈ 2.45 µM)
2 | COCC(=O)NC(=O)[C@@H]1CCCN1C(=O)[C@H](CC1CCCC1)CN(O)C=O | 8 | ≤ 0.06 | 4 (≈ 10.4 µM) | 4 (≈ 10.4 µM) | 13 | 1 | 0.125 (≈ 0.326 µM) | 16 (≈ 41.7 µM)
3 | NCCNC(=O)NC(=O)[C@@H]1CCCN1C(=O)[C@H](CC1CCCC1)CN(O)C=O | 2.3 | 2 (≈ 5.03 µM) | 16 (≈ 40.3 µM) | 16 (≈ 40.3 µM) | 7 | 0.38 | > 64 | > 64
4 | CC(C)CC(=O)NC(=O)[C@@H]1CCCN1C(=O)[C@H](CC1CCCC1)CN(O)C=O | 4 | ≤ 0.06 | 1 (≈ 2.53 µM) | 1 (≈ 2.53 µM) | 7 | 0.8 | 0.5 (≈ 1.26 µM) | 2 (≈ 5.06 µM)
5 | O=CN(O)C[C@@H](CC1CCCC1)C(=O)N1CCC[C@H]1C(=O)NC(=O)C1CCC1 | 5 | ≤ 0.06 | 1 (≈ 2.54 µM) | 1 (≈ 2.54 µM) | 9 | 0.7 | 1 (≈ 2.54 µM) | 8 (≈ 20.3 µM)
6 | O=CN(O)C[C@@H](CC1CCCC1)C(=O)N1CCC[C@H]1C(=O)NC(=O)C1CCCCC1 | 3.7 | ≤ 0.06 | 1 (≈ 2.37 µM) | 0.25 (≈ 0.593 µM) | 5.2 | 0.5 | 0.5 (≈ 1.19 µM) | 1 (≈ 2.37 µM)
7 | O=CN(O)C[C@@H](CC1CCCC1)C(=O)N1CCC[C@H]1C(=O)NC(=O)NCCc1c[nH]cn1 | 1.3 | 0.5 (≈ 1.11 µM) | 64 (≈ 143 µM) | 8 (≈ 17.8 µM) | 4.3 | 0.15 | 16 (≈ 35.7 µM) | > 64
8 | O=CN(O)C[C@@H](CC1CCCC1)C(=O)N1CCC[C@H]1C(=O)NC(=O)NCCc1ccccn1 | 1.4 | ≤ 0.06 | 1 (≈ 2.18 µM) | 0.5 (≈ 1.09 µM) | 5.9 | 0.35 | 1 (≈ 2.18 µM) | 4 (≈ 8.7 µM)
9 | O=CN(O)C[C@@H](CC1CCCC1)C(=O)N1CCC[C@H]1C(=O)NC(=O)NC1CCC1 | 0.9 | ≤ 0.06 | 0.125 (≈ 0.306 µM) | 0.125 (≈ 0.306 µM) | 1.8 | 0.3 | 0.5 (≈ 1.22 µM) | 1 (≈ 2.45 µM)
10 | CC(C)(C)NC(=O)NC(=O)[C@@H]1CCCN1C(=O)[C@H](CC1CCCC1)CN(O)C=O | 1.2 | ≤ 0.06 | 1 (≈ 2.44 µM) | 0.125 (≈ 0.304 µM) | 2.4 | 0.22 | 1 (≈ 2.44 µM) | 1 (≈ 2.44 µM)
11 | O=CN(O)C[C@@H](CC1CCCC1)C(=O)N1CCC[C@H]1C(=O)NC(=O)NCCO | 3.8 | 0.125 (≈ 0.314 µM) | 4 (≈ 10 µM) | 2 (≈ 5.02 µM) | 8.8 | 1.1 | 0.5 (≈ 1.25 µM) | 32 (≈ 80.3 µM)
12 | O=CN(O)C[C@@H](CC1CCCC1)C(=O)N1CCC[C@H]1C(=O)NC(=O)NCCc1ccncc1 | 1.7 | ≤ 0.06 | 2 (≈ 4.35 µM) | 1 (≈ 2.18 µM) | 4.4 | 0.35 | 2 (≈ 4.35 µM) | 8 (≈ 17.4 µM)
13 | O=CN(O)C[C@@H](CC1CCCC1)C(=O)N1CCC[C@H]1C(=O)NC(=O)NC1CCCCC1 | 0.93 | ≤ 0.06 | 0.5 (≈ 1.15 µM) | 0.125 (≈ 0.286 µM) | 4 | 0.2 | 4 (≈ 9.16 µM) | 2 (≈ 4.58 µM)
14 | COC(=O)NC(=O)[C@@H]1CCCN1C(=O)[C@H](CC1CCCC1)CN(O)C=O | 4.5 | ≤ 0.06 | 1 (≈ 2.71 µM) | 1 (≈ 2.71 µM) | 13 | 1.9 | 0.125 (≈ 0.338 µM) | 4 (≈ 10.8 µM)
15 | O=CN(O)C[C@@H](CC1CCCC1)C(=O)N1CCC[C@H]1C(=O)NC(=O)NCc1ccccc1 | 1.7 | ≤ 0.06 | 0.5 (≈ 1.12 µM) | 0.125 (≈ 0.281 µM) | 6.5 | 0.19 | 2 (≈ 4.5 µM) | 0.5 (≈ 1.12 µM)
16 | C=CCNC(=O)NC(=O)[C@@H]1CCCN1C(=O)[C@H](CC1CCCC1)CN(O)C=O | 10 | ≤ 0.06 | 0.5 (≈ 1.27 µM) | 1 (≈ 2.54 µM) | 20 | 2.1 | 1 (≈ 2.54 µM) | 2 (≈ 5.07 µM)
17 | CC(C)C(=O)NC(=O)[C@@H]1CCCN1C(=O)[C@H](CC1CCCC1)CN(O)C=O | 5 | ≤ 0.06 | 2 (≈ 5.24 µM) | 2 (≈ 5.24 µM) | 10 | 1.5 | 0.5 (≈ 1.31 µM) | 4 (≈ 10.5 µM)
18 | O=CN(O)C[C@@H](CC1CCCC1)C(=O)N1CCC[C@H]1C(=O)NC(=O)NCCc1cnccn1 | 1.4 | ≤ 0.06 | 2 (≈ 4.34 µM) | 1 (≈ 2.17 µM) | 6.1 | 0.41 | 2 (≈ 4.34 µM) | 8 (≈ 17.4 µM)
19 | CNC(=O)NC(=O)[C@@H]1CCCN1C(=O)[C@H](CC1CCCC1)CN(O)C=O | 2.1 | ≤ 0.06 | 0.5 (≈ 1.36 µM) | 1 (≈ 2.71 µM) | 6.1 | 0.46 | 0.25 (≈ 0.679 µM) | 4 (≈ 10.9 µM)
20 | O=CN(O)C[C@@H](CC1CCCC1)C(=O)N1CCC[C@H]1C(=O)NC(=O)OC1CCNCC1 | 5.9 | 1 (≈ 2.28 µM) | > 64 | 8 (≈ 18.2 µM) | 2.7 | 1.4 | 16 (≈ 36.5 µM) | > 64
21 | NC(=O)CCNC(=O)NC(=O)[C@@H]1CCCN1C(=O)[C@H](CC1CCCC1)CN(O)C=O | 3.3 | 0.5 (≈ 1.18 µM) | 32 (≈ 75.2 µM) | 8 (≈ 18.8 µM) | 6.3 | 0.72 | 2 (≈ 4.7 µM) | > 64
22 | CC(=O)NC(=O)[C@@H]1CCCN1C(=O)[C@H](CC1CCCC1)CN(O)C=O | 12 | ≤ 0.06 | 1 (≈ 2.83 µM) | 4 (≈ 11.3 µM) | 16 | 4 | 0.25 (≈ 0.707 µM) | 8 (≈ 22.6 µM)
